Assay results of several laboratories.
Compare with care: the assays were run in different laboratories.
Oprm1: Mu-type opioid receptor (Oprm1, Rattus norvegicus, UniProt P33535)

SMILES | target | test | conditions | quantity | value
CC(C)(C)c1nc(-c2cccc(NS(=O)(=O)c3c(F)cccc3F)c2F)c(-c2ccnc(N)n2)s1 | Tau-tubulin kinase 1 (TTBK1, Homo sapiens, UniProt Q5TCY1) | enzyme activity, inhibitor, radiometric | 1 µM | remaining activity | 89%
CC[C@@H](C)[C@@H]1CN([C@@H](CC2CCCCC2)CN2CCC[C@H]2CN2CCNC[C@@H]2CO)CCN1CCc1ccc(Cl)c(Cl)c1 | Oprm1 | ligand displacement, radioligand | 0.5 µM, 1 h, pH 7.5, cell membranes | remaining binding | 97.8%
C#Cc1n[nH]c2c(-c3cn(C(C)c4ccccn4)c(=O)[nH]c3=O)cc(F)cc12 (stereo not shown) | Vascular endothelial growth factor receptor 1 (FLT1, Homo sapiens, UniProt P17948) | enzyme activity, inhibitor | 1 µM | inhibition | -3.1%
Cn1cc(-c2cccc(N3CCc4c(sc5c4CC(C)(C)C5)C3=O)c2CO)cc(Nc2ccncn2)c1=O | Mast/stem cell growth factor receptor Kit (KIT, Homo sapiens, UniProt P10721, T670I) | enzyme activity, inhibitor | 1 µM | inhibition | 0%
COc1ncccc1-c1cnn2ccc(N3CCN(C(=O)OC(C)C)CC3)nc12 | Mitogen-activated protein kinase kinase kinase 19 (MAP3K19, Homo sapiens, UniProt Q56UN5) | binding, competition with immobilised ligand | 1 µM | remaining binding | 100%
Cn1cc(-c2cc(F)cc(N3CCn4c(cc5c4CCCC5)C3=O)c2CO)cc(Nc2ccc(N3CCN(C4COC4)CC3)cn2)c1=O | Phosphatidylinositol 4-kinase alpha (PI4KA, Homo sapiens, UniProt P42356) | enzyme activity, inhibitor | 0.1 µM | inhibition | 6%
CC[C@@H](C)[C@@H]1CN([C@@H](CC2CCCCC2)CN2CCC[C@H]2CN2CCNC[C@@H]2CO)CCN1CCC12CC3CC(CC(C3)C1)C2 | Oprm1 | ligand displacement, radioligand | 0.5 µM, 1 h, pH 7.5, cell membranes | remaining binding | 101%
Cc1nn(C)cc1-c1nc2c(N3CCN(Cc4ccc(Cl)cc4)CC3)c(Cl)cnc2[nH]1 | Atypical kinase COQ8A, mitochondrial (COQ8A, Homo sapiens, UniProt Q8NI60) | binding, competition with immobilised ligand | 1 µM | remaining binding | 80%
OC[C@H]1CNCCN1C[C@@H]1CCCN1C[C@H](CC1CCCCC1)N1CCN(CCc2ccc(Cl)c(Cl)c2)[C@H](Cc2ccc(O)cc2)C1 | Oprm1 | ligand displacement, radioligand | 0.5 µM, 1 h, pH 7.5, cell membranes | remaining binding | 105%
Nc1ncc(-c2nc(N3CCOCC3)nc(N3CCOCC3)n2)c(C(F)F)n1 | Mast/stem cell growth factor receptor Kit (KIT, Homo sapiens, UniProt P10721, V559D) | binding, competition with immobilised ligand | 10 µM | remaining binding | 18%
